{
  "source": "ChEMBL document CHEMBL3351861",
  "about": "“New synthetic sulfone derivatives inhibit growth, adhesion and the leucine arylamidase APE2 gene expression of Candida albicans in vitro” (2015)",
  "system": "Candida albicans",
  "assay": "Reduction in APE2 gene expression in compound pre-treated Candida albicans SC5314 grown on human Caco2 cells monolayer at 16 ug/ml pre-treated for 2 hrs measured after 6 hrs by RT-PCR method",
  "format": "functional, Caco-2",
  "method_in_brief": "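Caco-2 was seeded at 1.2×10^5 cells/ml in EMEM (10% FCS, 1 mM pyruvate, no antibiotics) for 18 h at 37°C, 5% CO2. Yeast (10^4 cfu/ml) was pre-incubated 2 h in RPMI with 16 µg/ml sulfone, washed, resuspended in RPMI and inoculated onto the monolayer at 37°C. APE2 mRNA was measured by SYBR qPCR against ACT1 (2^-ΔΔCt, 90028 calibrator), in triplicate.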",
  "data": [
    {"smiles": "NNc1ccc(S(=O)(=O)C(Cl)(Br)Br)cc1[N+](=O)[O-]", "values": [
      {"measurement": "ΔCt", "value": 6.39}
    ]}
  ]
}
